Reference: ChEMBL document CHEMBL2021876, “New pyridobenzoxazepine derivatives derived from 5-(4-methylpiperazin-1-yl)-8-chloro-pyrido[2,3-b][1,5]benzoxazepine (JL13): chemical synthesis and pharmacological evaluation” (J Med Chem, 2012)

Columns and labels:
[1] = biological target: T1, 5-hydroxytryptamine receptor 1A (Homo sapiens, UniProt P08908); assay: Displacement of [3H]8-OH-DPAT from human recombinant 5HT1A receptor expressed in CHO cells after 60 mins by liquid scintillation counting; assay type: cell-based
T1 sequence (P08908 whole entry): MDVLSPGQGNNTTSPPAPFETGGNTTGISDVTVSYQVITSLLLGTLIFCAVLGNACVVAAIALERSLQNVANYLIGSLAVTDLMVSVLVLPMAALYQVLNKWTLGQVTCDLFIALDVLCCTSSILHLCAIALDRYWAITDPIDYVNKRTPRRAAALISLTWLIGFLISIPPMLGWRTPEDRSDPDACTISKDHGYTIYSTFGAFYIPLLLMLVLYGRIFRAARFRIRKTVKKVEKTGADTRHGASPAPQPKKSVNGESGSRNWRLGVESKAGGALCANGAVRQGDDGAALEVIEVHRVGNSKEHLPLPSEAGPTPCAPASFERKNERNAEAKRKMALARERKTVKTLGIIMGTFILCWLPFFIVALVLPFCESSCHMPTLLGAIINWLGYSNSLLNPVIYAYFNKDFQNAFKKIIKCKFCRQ

[2] = biological target: Serotonin 1a (5-HT1a) receptor/Adrenergic receptor alpha-1 (Rattus norvegicus) (UniProt P15823+P23944+P43140+P19327); assay: In vivo displacement of [3H]8-OH-DPAT from 5HT1A receptor in Sprague-Dawley rat medial-prefrontal cortex at 13.75 mg/kg, ip qd for 28 days by autoradiography relative to control; assay type: functional, organism-based; parameters: dose 13.75 mg/kg
Procedure, shortened: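 Male Sprague-Dawley rats (200−225 g, N = 8/group) dosed ip once daily for 28 days, vehicle controls, decapitated; 10 μm frozen coronal sections. Preincubation 1 h RT in 50 mM Tris-HCl pH 7.6, 0.1% ascorbic acid, 4 mM CaCl2, 10 μM pargyline; then 1 h RT with 2.0 nM [3H]8-OH-DPAT. Nonspecific: 1 μM 5-HT. Saturating conditions; binding in fmol/mg tissue, % of control, mean ± SEM.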

[3] = In vivo displacement of [3H]Ketanserin from 5HT2A receptor in Sprague-Dawley rat dorsolateral frontal cortex at 13.75 mg/kg, ip qd for 28 days by autoradiography relative to control; assay type: functional; settings: route intraperitoneal
Procedure, shortened: (§1)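 Rats (male Sprague-Dawley, N = 8/group) given daily ip injections for 28 days versus vehicle. Brain sections preincubated 1 h RT in 50 mM Tris-HCl pH 7.7, then 1 h RT with 3.0 nM [3H]ketanserin plus 1 μM prazosin and 100 nM tetrabenazine. Nonspecific: 1 μM methysergide. Washes 2 × 30 min ice-cold. Readout fmol/mg tissue as % of control, mean ± SEM.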

[4] = In vivo displacement of [3H]Ketanserin from 5HT2A receptor in Sprague-Dawley rat medial-prefrontal cortex at 13.75 mg/kg, ip qd for 28 days by autoradiography relative to control; assay type: functional; settings: route intraperitoneal; procedure, shortened: as §1
[5] = system: Caudate-putamen; assay: In vivo displacement of [3H]Nemonapride from dopamine D4 receptor in Sprague-Dawley rat medial part of caudate putamen at 13.75 mg/kg, ip qd for 28 days by autoradiography relative to control; assay type: functional; settings: route intraperitoneal
[6] = biological target: T2, Alpha-2A adrenergic receptor (Homo sapiens, UniProt P08913); assay: Displacement of [3H]-MK-912 from human cloned adrenergic alpha2A receptor expressed in insect Sf9 membranes after 60 mins by liquid scintillation counting; assay type: cell membranes
T2 sequence (P08913 whole entry): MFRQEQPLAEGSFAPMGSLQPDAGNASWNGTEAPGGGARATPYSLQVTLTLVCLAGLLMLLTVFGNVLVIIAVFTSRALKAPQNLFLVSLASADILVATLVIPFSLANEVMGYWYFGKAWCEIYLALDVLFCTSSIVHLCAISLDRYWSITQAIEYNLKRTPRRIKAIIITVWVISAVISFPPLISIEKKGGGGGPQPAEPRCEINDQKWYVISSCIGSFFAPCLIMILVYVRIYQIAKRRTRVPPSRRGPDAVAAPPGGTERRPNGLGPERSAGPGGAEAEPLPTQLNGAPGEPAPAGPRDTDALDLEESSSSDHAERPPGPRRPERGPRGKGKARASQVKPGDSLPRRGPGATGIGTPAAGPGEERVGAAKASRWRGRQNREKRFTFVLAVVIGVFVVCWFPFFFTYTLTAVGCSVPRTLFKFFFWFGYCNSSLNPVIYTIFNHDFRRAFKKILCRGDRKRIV
Procedure, shortened: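 Membranes from Sf9 cells expressing cloned human α2A-adrenoceptor. Nonspecific binding defined with 10 μM WB4101. Filtered on GF/C and counted by scintillation.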

[7] = In vivo displacement of [3H]SCH-23390 from dopamine D1 receptor in Sprague-Dawley rat dorsolateral frontal cortex at 13.75 mg/kg, ip qd for 28 days by autoradiography relative to control; assay type: functional; settings: route intraperitoneal
Procedure, shortened: (§2)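 Forebrain sections from male Sprague-Dawley rats (N = 8/group) after 28 days of daily ip injections versus vehicle. Incubation 1 h RT in 50 mM Tris-HCl pH 7.4, 120 mM NaCl, 5 mM KCl, 2 mM CaCl2, 1 mM MgCl2 with 1 nM [3H]SCH-23390 and 100 nM ketanserin. Nonspecific: 1 μM cis-flupenthixol. Saturating conditions; fmol/mg tissue, % of control.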

[8] = In vivo displacement of [3H]Nemonapride from dopamine D4 receptor in Sprague-Dawley rat entorhinal cortex at 13.75 mg/kg, ip qd for 28 days by autoradiography relative to control; assay type: functional; settings: route intraperitoneal
[9] = In vivo displacement of [3H]SCH-23390 from dopamine D1 receptor in Sprague-Dawley rat nucleus accumbens at 13.75 mg/kg, ip qd for 28 days by autoradiography relative to control; assay type: functional; settings: route intraperitoneal; procedure, shortened: as §2
[10] = system: Hippocampus; assay: In vivo displacement of [3H]Nemonapride from dopamine D4 receptor in Sprague-Dawley rat hippocampus at 13.75 mg/kg, ip qd for 28 days by autoradiography relative to control; assay type: functional; settings: route intraperitoneal
[11] = biological target: T3, D(4) dopamine receptor (Homo sapiens) (UniProt P21917); assay: Displacement of [3H]-YM09151-2 from human cloned dopamine D4 receptor expressed in insect Sf9 cells at 10^-6 M after 60 mins by liquid scintillation counting
T3 sequence (whole entry): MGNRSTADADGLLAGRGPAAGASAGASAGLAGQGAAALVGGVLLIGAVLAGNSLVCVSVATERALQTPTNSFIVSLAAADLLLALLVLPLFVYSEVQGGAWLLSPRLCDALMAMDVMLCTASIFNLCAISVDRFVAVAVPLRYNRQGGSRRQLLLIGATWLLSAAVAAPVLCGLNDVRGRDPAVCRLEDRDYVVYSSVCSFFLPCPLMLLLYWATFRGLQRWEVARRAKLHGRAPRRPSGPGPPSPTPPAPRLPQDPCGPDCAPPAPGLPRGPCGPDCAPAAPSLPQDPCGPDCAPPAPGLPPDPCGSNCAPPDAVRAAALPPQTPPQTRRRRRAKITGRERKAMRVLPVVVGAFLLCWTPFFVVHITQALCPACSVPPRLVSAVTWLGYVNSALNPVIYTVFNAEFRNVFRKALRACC

[12] = system: Hippocampus; assay: In vivo displacement of [3H]Ketanserin from 5HT2A receptor in Sprague-Dawley rat hippocampus CA1 region at 13.75 mg/kg, ip qd for 28 days by autoradiography relative to control; assay type: functional; settings: route intraperitoneal; procedure, shortened: as §1

Clc1ccc2c(c1)N=C(N1CCNCC1)c1cccnc1O2
Ki [1]: 375 nM | inhibition [2]: 137% | inhibition in vivo at 13.75 mg/kg [3]: 53% | inhibition in vivo at 13.75 mg/kg [4]: 56% | inhibition in vivo at 13.75 mg/kg [5]: 166% | Ki [6]: 729 nM | inhibition in vivo at 13.75 mg/kg [7]: 95% | inhibition in vivo at 13.75 mg/kg [8]: 103% | inhibition in vivo at 13.75 mg/kg [9]: 128% | inhibition in vivo at 13.75 mg/kg [10]: 117% | inhibition [11]: 28% | inhibition in vivo at 13.75 mg/kg [12]: 96%
